Among the data in ChEMBL document CHEMBL1146538, “Antioxidative glycosides from the leaves of Ligustrum robustum” (J Nat Prod, 2003) are IC50 and Activity values, retold here.

By IC50 is commonly meant the point on the concentration scale where inhibition reaches its midpoint.

Each structure is given as a SMILES string. Calls of active or inactive are those of the source. No cut-off for these calls is given here.

Test system in one experiment: not listed separately
As to the kind of experiment: (§1) Antioxidant activity assessed as inhibition of AAPH-induced hemolysis in rat RBC after 3 hrs. The class given is functional, cell-based. Particulars: erythrocyte. Summed up: (§2)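 Rat blood drawn from abdominal aorta; RBC separated by centrifugation (2500 rpm, 10 min), washed three times with five volumes PBS pH 7.4. 2 mL RBC suspension mixed with 2 mL PBS containing varying glycoside amounts, then 1 mL of 400 mM AAPH in PBS; shaken at 37 °C for 3 h. Diluted with 8 mL PBS, centrifuged, supernatant A540 read; % inhibition versus control.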
On to `C[C@@H]1O[C@@H](O[C@@H]2[C@@H](O)[C@H](OCCc3ccc(O)c(O)c3)O[C@H](CO)[C@H]2OC(=O)/C=C/c2ccc(O)c(O)c2)[C@H](O)[C@H](O)[C@H]1O` [ACETOSIDE], for which the IC50 was determined as 28 µM.
Still for that read-out and setting: the same measure for `O=c1cc(-c2ccc(O)cc2)oc2cc(O[C@@H]3O[C@H](CO)[C@@H](O)[C@H](O)[C@H]3O)cc(O)c12` [APIGETRIN]: 88.4 µM; for `C[C@@H]1O[C@@H](O[C@@H]2[C@@H](O)[C@@H](O)[C@H](O[C@@H]3[C@@H](O)[C@H](OCCc4ccc(O)c(O)c4)O[C@H](CO)[C@H]3OC(=O)/C=C/c3ccc(O)c(O)c3)O[C@H]2C)[C@H](O)[C@H](O)[C@H]1O` [LIGUPURPUROSIDE A]: 26.3 µM.
As for `C[C@@H]1O[C@@H](O[C@@H]2[C@@H](O)[C@@H](O)[C@H](O[C@@H]3[C@@H](O)[C@H](OCCc4ccc(O)cc4)O[C@H](CO)[C@H]3OC(=O)/C=C/c3ccc(O)cc3)O[C@H]2C)[C@H](O)[C@H](O)[C@H]1O` [LIGUPURPUROSIDE B], the IC50 amounted to 80.4 µM.
Still for that read-out and setting: next, `C/C(=C\CO[C@@H]1O[C@H](CO)[C@@H](OC(=O)/C=C/c2ccc(O)cc2)[C@H](O[C@@H]2O[C@@H](C)[C@H](O)[C@@H](O)[C@H]2O)[C@H]1O)C/C=C\C(C)(C)O` [LIGUROBUSTOSIDE I]: 340 µM; `C[C@@H]1O[C@@H](O[C@@H]2[C@@H](O)[C@@H](O)[C@H](O[C@@H]3[C@@H](O)[C@H](OCCc4ccc(O)cc4)O[C@H](CO)[C@H]3O)O[C@H]2C)[C@H](O)[C@H](O)[C@H]1O` [LIGUROBUSTOSIDE M]: 134 µM.
Take `C[C@@H]1O[C@@H](O[C@@H]2[C@@H](O)[C@@H](O)[C@H](O[C@@H]3[C@@H](O)[C@H](OCCc4ccc(O)cc4)O[C@H](CO)[C@H]3OC(=O)/C=C/c3ccc(O)c(O)c3)O[C@H]2C)[C@H](O)[C@H](O)[C@H]1O` [LIGUROBUSTOSIDE N]: the IC50 amounted to 21.8 µM.
Still for that read-out and setting: the same measure for `C[C@@H]1O[C@@H](O[C@@H]2[C@@H](O)[C@H](OCCc3ccc(O)cc3)O[C@H](COC(=O)/C=C/c3ccc(O)cc3)[C@H]2O)[C@H](O)[C@H](O)[C@H]1O` [OSMANTHUSIDE B6]: 91.7 µM.
On the same count and under the same terms, the same measure for `C[C@@H]1O[C@@H](O[C@@H]2[C@@H](O)[C@H](OCCc3ccc(O)cc3)O[C@H](CO)[C@H]2OC(=O)/C=C/c2ccc(O)cc2)[C@H](O)[C@H](O)[C@H]1O` [OSMANTHUSIDE B]: 160 µM; for `C[C@@H]1O[C@@H](O[C@H]2[C@H](Oc3cc(O)c4c(=O)cc(-c5ccc(O)cc5)oc4c3)O[C@H](CO)[C@@H](O)[C@@H]2O)[C@H](O)[C@H](O)[C@H]1O` [RHOIFOLIN]: 95.9 µM; for `Cc1c(C)c2c(c(C)c1O)CCC(C)(C(=O)O)O2` (centres undefined) [TROLOX]: 101 µM.

The test system of a further experiment is Erythrocyte. Described as §1. The class given is functional, cell-based.
Conditions: not given
In a few lines: as §2
With `C=C(C)C(=O)CC/C(C)=C/CO[C@@H]1O[C@H](CO)[C@@H](OC(=O)/C=C/c2ccc(O)cc2)[C@H](O[C@@H]2O[C@@H](C)[C@H](O)[C@@H](O)[C@H]2O)[C@H]1O`, the outcome was inactive.
Same read-out and setting: next, `CC(C)=CCC/C(C)=C/CO[C@@H]1O[C@H](CO)[C@@H](OC(=O)/C=C/c2ccc(O)cc2)[C@H](O[C@@H]2O[C@@H](C)[C@H](O)[C@@H](O)[C@H]2O)[C@H]1O`: “inactive”.
In the case of `CC(C)=CCC/C(C)=C/CO[C@@H]1O[C@H](COC(=O)/C=C/c2ccc(O)cc2)[C@@H](O)[C@H](O[C@@H]2O[C@@H](C)[C@H](O)[C@@H](O)[C@H]2O)[C@H]1O`, the result was inactive.
